These results are taken from ChEMBL document CHEMBL4196208, “Antiproliferative Sesquiterpenoids from Ligularia rumicifolia with Diverse Skeletons” (J Nat Prod, 2018).

The source made the active and inactive calls. No cut-off for these calls is given here.

Format in all cases: functional, cell-based
One assay has as its system A549. The assay is described as follows: Antiproliferative activity against human A549 cells after 72 hrs by MTT assay. The conditions noted are these: for IC50: A549, 72 h. The essentials:
(§1)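 Human tumour lines HGC-27 (stomach), A-549 (lung), HeLa (cervical) and MV4-11 (leukemia) tested in a standard MTT assay, with taxol as positive control. Each assay repeated more than three times. IC50 calculated by the Reed and Muench method, reported as mean ± SD.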
(In general: Formazan colour is commonly taken as a measure of viable cells.)

The next assay has as its system HGC-27. Briefly: Antiproliferative activity against human HGC27 cells after 72 hrs by MTT assay. The following applies: for IC50: HGC-27, 72 h. A digest of the protocol:
as §1

In the next assay the test system is HeLa. Briefly: Antiproliferative activity against human HeLa cells after 72 hrs by MTT assay. A digest of the protocol:
as §1

The next assay concerns MV4-11. Briefly: Antiproliferative activity against human MV411 cells after 72 hrs by MTT assay. The conditions noted are these: for IC50: MV4-11, 72 h. The essentials: as §1

As to `C/C=C(/C)C(=O)O[C@@H]1CCC2=CC(=O)[C@@H]([C@@]3(C)CO3)C[C@]2(C)[C@H]1C`, the outcome in the assay with A549, with HGC-27, in the assay with HeLa and in the assay with MV4-11 was inactive.
`C=C(C)[C@@H]1C[C@@]2(C)C(=CC1=O)CC[C@@H](OC(=O)/C(C)=C/C)[C@@H]2C`: the outcome with A549, in the assay on HGC-27, in the assay on HeLa and in the assay on MV4-11 was inactive.
With `C/C=C(/C)C(=O)OC(CC=C(C)C)/C(C)=C1\C[C@@H](O)C(C)=C(OC(C)=O)C1=O` (some centres undefined), the result with A549, in the assay with HGC-27, with HeLa and with MV4-11 was inactive.
With `C=C1[C@H]2[C@@H]([C@@H]([C@@H](C)OC)C(=O)[C@H]2OC(=O)C(C)CC)[C@H]([C@@]2(C)CO2)[C@@H](OC(=O)/C(C)=C\C)[C@H]1OC(=O)/C=C(\C)CC` (some centres undefined), the outcome in the assay with A549, with HGC-27, in the assay with HeLa and in the assay on MV4-11 was inactive.
For the compound `C=C(C(CC=C(C)C)OC(=O)/C(C)=C\C)[C@@H]1[C@H](OC(=O)/C(C)=C\C)[C@@H]2O[C@]2(C)C(=O)[C@H]1OC(C)=O` (some centres undefined), the result in the assay on A549, in the assay with HGC-27, in the assay with HeLa and in the assay on MV4-11 was inactive.
In the case of `C/C=C(/C)C(=O)OC1=C(C)[C@H](O)C/C(=C(/C)C(CC=C(C)C)OC(=O)/C(C)=C\C)C1=O` (some centres undefined), the result in the assay with A549, in the assay with HGC-27, with HeLa and in the assay on MV4-11 was inactive.
Consider `C=C1[C@H]2[C@@H](/C(=C/C)C(=O)[C@H]2OC(=O)C(C)CC)[C@H]([C@@]2(C)CO2)[C@@H](OC(=O)C(C)CC)[C@H]1OC(=O)/C=C(\C)CC` (some centres undefined), for which the result in the assay with A549, in the assay with HGC-27, in the assay on HeLa and in the assay on MV4-11 was inactive.
On to `C=C1[C@@H]2[C@H](OC(=O)C(C)CC)[C@H](OC(C)=O)[C@H]([C@@H](C)OC(=O)C[C@@H](C)O)[C@H]2[C@H]([C@@]2(C)CO2)[C@@H](OC(=O)CC(C)CC)[C@H]1OC(=O)/C=C(\C)CC` (some centres undefined), for which the result in the assay with A549, in the assay with HGC-27, in the assay with HeLa and in the assay on MV4-11 was inactive.
As for `C=C(C)[C@@H]1CCc2ccc(O)c(C)c2C1`, the result in the assay with A549, with HGC-27, with HeLa and in the assay with MV4-11 was inactive.
On to `C=C1[C@H]2[C@@H](/C(=C\C)C(=O)[C@H]2OC(=O)C(C)CC)[C@H]([C@@]2(C)CO2)[C@@H](OC(=O)C(C)CC)[C@H]1OC(=O)/C=C(\C)CC` (some centres undefined), for which the result in the assay with A549, with HGC-27, in the assay with HeLa and with MV4-11 was inactive.
As to `C=C(C(CC=C(C)C)OC(=O)/C(C)=C\C)[C@H]1C[C@@H](O)C(C)=C(OC(C)=O)C1=O` (some centres undefined), the result with A549, in the assay on HGC-27, in the assay on HeLa and with MV4-11 was inactive.
Turning to `C=C(C)[C@@H]1C[C@@]2(C)C(=CC1=O)CC[C@@H](OC(=O)C=C(C)C)[C@@H]2C`, the result in the assay on A549, with HGC-27, in the assay with HeLa and in the assay on MV4-11 was inactive.
Regarding `C=C(C)[C@@H]1C[C@@]2(C)C(=CC1=O)CC[C@@H](OC(=O)/C(C)=C\C)[C@@H]2C`, the outcome in the assay on A549, in the assay with HGC-27, in the assay with HeLa and in the assay on MV4-11 was inactive.
For `C=C(C(CC=C(C)C)OC(=O)/C(C)=C\C)[C@@H]1[C@@H](O)[C@@H](OC(=O)/C(C)=C/C)[C@](C)(O)C(=O)[C@H]1OC(C)=O` (some centres undefined), the result in the assay on A549, in the assay on HGC-27, in the assay with HeLa and in the assay with MV4-11 was inactive.
As to `C=C1[C@H]2[C@@H](/C(=C\C)C(=O)[C@H]2OC(=O)C(C)CC)[C@H]([C@@]2(C)CO2)[C@@H](OC(=O)CC(C)CC)[C@H]1OC(=O)/C=C(\C)CC` (some centres undefined), the result in the assay with A549, in the assay with HGC-27, in the assay with HeLa and in the assay with MV4-11 was inactive.
As to `C/C=C(/C)C(=O)O[C@@H]1CCC2=CC(=O)[C@H]([C@]3(C)CO3)C[C@]2(C)[C@H]1C`, the outcome in the assay on A549, with HGC-27, with HeLa and in the assay on MV4-11 was inactive.
As to `C=C(C)[C@@H]1C[C@@]2(C)C(=CC1=O)[C@H](O)C[C@@H](OC(=O)/C(C)=C\C)[C@@H]2C`, the IC50 is 13.5 µM in the assay on A549, 7.2 µM with HGC-27, 5.7 µM with HeLa and 2.5 µM in the assay on MV4-11.
For `C=C1[C@@H]2[C@H](OC(=O)C(C)CC)[C@H](OC(C)=O)[C@H]([C@@H](C)OC(=O)C[C@@H](C)O)[C@H]2[C@H]([C@@]2(C)CO2)[C@@H](OC(=O)/C(C)=C\C)[C@H]1OC(=O)/C=C(\C)CC` (some centres undefined) the same measures were 12.5 µM, 6.1 µM, 8.4 µM and 9 µM.
For the compound `C=C1[C@H]2[C@@H](/C(=C/C)C(=O)[C@H]2OC(=O)C(C)CC)[C@H]([C@@]2(C)CO2)[C@@H](OC(=O)CC(C)CC)[C@H]1OC(=O)/C=C(\C)CC` (some centres undefined), the outcome with A549, in the assay on HGC-27, in the assay on HeLa and with MV4-11 was inactive.
Regarding `C=C(c1ccc(C)c(O)c1O)C(CC=C(C)C)OC(=O)/C(C)=C\C` (centres undefined), the result with A549, with HGC-27, in the assay with HeLa and in the assay with MV4-11 was inactive.
As to `C=C(C(CC=C(C)C)OC(=O)/C(C)=C\C)[C@@H]1C[C@H](O)[C@](C)(OC)C(=O)[C@H]1OC(=O)/C(C)=C\C` (some centres undefined), the outcome in the assay on A549, in the assay on HGC-27, in the assay on HeLa and with MV4-11 was inactive.
Take `C=C1[C@H]2[C@H]([C@H]([C@@]3(C)CO3)[C@@H](OC(=O)/C(C)=C\C)[C@H]1OC(=O)/C=C(\C)CC)[C@@H](CC)C(=O)[C@H]2OC(=O)C(C)CC` (some centres undefined): the outcome in the assay on A549, with HGC-27, with HeLa and with MV4-11 was inactive.
In the case of `C=C(C(CC=C(C)C)OC(=O)/C(C)=C\C)[C@@H]1C[C@@H]2O[C@]2(C)C(=O)[C@@H]1OC(C)=O` (some centres undefined), the outcome in the assay on A549, with HGC-27, in the assay with HeLa and in the assay with MV4-11 was inactive.
As for `C=C(C(CC=C(C)C)OC(=O)/C(C)=C\C)[C@@H]1C[C@H](O)[C@](C)(OC)C(=O)[C@H]1OC(C)=O` (some centres undefined), the result in the assay with A549, in the assay with HGC-27, in the assay on HeLa and with MV4-11 was inactive.
Take `C=C1[C@H]2[C@@H](/C(=C\C)C(=O)[C@H]2OC(=O)C(C)CC)[C@H]([C@@]2(C)CO2)[C@@H](OC(=O)/C(C)=C\C)[C@H]1OC(=O)/C=C(\C)CC` (some centres undefined): the outcome with A549, in the assay with HGC-27, in the assay on HeLa and in the assay with MV4-11 was inactive.
With `C=C(C(/C=C/C(C)(C)O)OC(=O)/C(C)=C\C)[C@@H]1[C@H](OC(=O)/C(C)=C\C)[C@@H]2O[C@]2(C)C(=O)[C@H]1OC(C)=O` (some centres undefined), the result in the assay on A549, in the assay with HGC-27, in the assay on HeLa and in the assay with MV4-11 was inactive.
As for `C=C(C)[C@@H]1C[C@@]2(C)C(=CC1=O)[C@@H](O)C[C@@H](OC(=O)/C(C)=C\C)[C@@H]2C`, the concentration for half-maximal inhibition (IC50) in the assay with A549 came out at 6.3 µM; with HGC-27 it was 2.1 µM; with HeLa it was 2.4 µM; in the assay with MV4-11, 0.5 µM.
`C=C(C)[C@@H]1C[C@@]2(C)C(=CC1=O)CC[C@@H](O)[C@@H]2C`: the outcome with A549, in the assay with HGC-27, with HeLa and in the assay on MV4-11 was inactive.
With `C=C1[C@H]2[C@@H]([C@@H]([C@@H](C)OC)C(=O)[C@H]2OC(=O)C(C)CC)[C@H]([C@@]2(C)CO2)[C@@H](OC(=O)C(C)CC)[C@H]1OC(=O)/C=C(\C)CC` (some centres undefined), the result in the assay with A549, in the assay on HGC-27, in the assay with HeLa and in the assay with MV4-11 was inactive.
Regarding `C=C(C)[C@@H]1C[C@@]2(C)C(=CC1=O)CC[C@@H](OC(=O)CC(C)C)[C@@H]2C`, the 50% inhibitory concentration (IC50) in the assay with A549 was 9.7 µM; in the assay with HGC-27, 5.3 µM; with HeLa, 6.6 µM; with MV4-11, 7.5 µM.
Regarding `C=C(C(CC=C(C)C)OC(=O)/C(C)=C\C)[C@@H]1[C@@H](O)[C@@H]2O[C@]2(C)C(=O)[C@H]1OC(C)=O` (some centres undefined), the result with A549, in the assay on HGC-27, in the assay on HeLa and in the assay on MV4-11 was inactive.

As a reminder, the IC50 is the point on the concentration scale where inhibition reaches its midpoint. A low value points to greater potency.
